From ChEMBL document CHEMBL4354849, “[1,2,5]Oxadiazolo[3,4-b]pyrazine-5,6-diamine Derivatives as Mitochondrial Uncouplers for the Potential Treatment of Nonalcoholic Steatohepatitis” (J Med Chem, 2020)
Calls of active or inactive are those of the source. No cut-off for these calls is given here.

Columns and labels:
[1] = Induction of mitochondrial uncoupling in rat L6 cells assessed as oxygen consumption rate measured over 90 mins by oxygen consumption rate by seahorse assay; type: mitochondria, Mitochondria
L6 = assay: Induction of mitochondrial uncoupling in rat L6 cells assessed as oxygen consumption rate up to 50 uM measured over 90 mins by oxygen consumption rate by seahorse assay relative to <= 50 uM BAM15; conditions: Mitochondria
In short: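 L6 rat myoblasts were seeded at 3.5 × 10⁴ cells/well and left to adhere overnight. Medium was switched to unbuffered DMEM with pyruvate and glutamine, pH 7.4, and cells were equilibrated 1 h at 37°C without CO₂. One concentration per well, 2 wells per condition, OCR followed over 90 min. The first three post-injection readings were averaged to build the dose curve. AUC above baseline was expressed relative to BAM15 run on each plate; EC50 came from a Hill fit with the bottom fixed at 100% baseline.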

Mus musculus [2] = assay: Induction of hyperglycemia in Stelic C57BL/6 mouse model of streptozotocin-induced NASH at 10 mg/kg/day, po for 21 days; type: organism-based; conditions: in vivo, 504 h
Mus musculus [3] = assay: Effect on ballooning in Stelic C57BL/6 mouse model of streptozotocin-induced NASH at 10 mg/kg/day, po for 21 days; type: ADME, organism-based; conditions: in vivo, 504 h
Mus musculus [4] = assay: Improvement in liver fibrosis in Stelic C57BL/6 mouse model of streptozotocin-induced NASH assessed as increase in plasma cholesterol at 10 mg/kg/day, po for 21 days; type: functional, organism-based
Mus musculus [5] = assay: Improvement in liver fibrosis in Stelic C57BL/6 mouse model of streptozotocin-induced NASH assessed as reduction in plasma triglyceride at 10 mg/kg/day, po for 21 days; type: functional, organism-based
Mus musculus [6] = assay: Improvement in liver fibrosis in Stelic C57BL/6 mouse model of streptozotocin-induced NASH assessed as effect on plasma AST level at 10 mg/kg/day, po for 21 days; type: functional, organism-based
Mus musculus [7] = assay: Improvement in liver fibrosis in Stelic C57BL/6 mouse model of streptozotocin-induced NASH assessed as effect on liver Gfap mRNA expression at 10 mg/kg/day, po for 21 days; type: functional, organism-based
Mus musculus [8] = assay: Improvement in liver fibrosis in Stelic C57BL/6 mouse model of streptozotocin-induced NASH assessed as NAS score at 10 mg/kg/day, po for 21 days (reference value: 4.6 +/- 0.7); type: functional
Mus musculus [9] = assay: Effect on body weight in Stelic C57BL/6 mouse model of streptozotocin-induced NASH at 10 mg/kg/day, po for 21 days; type: ADME, organism-based; conditions: in vivo, 504 h
Mus musculus [10] = assay: Effect on food intake in Stelic C57BL/6 mouse model of streptozotocin-induced NASH assessed as reduction in food intake at 10 mg/kg/day, po for 21 days; type: ADME, organism-based; parameters: scale not given: the % may be the effect or the level left; conditions: in vivo, 504 h
Mus musculus [11] = assay: Improvement in liver fibrosis in Stelic C57BL/6 mouse model of streptozotocin-induced NASH assessed as liver fibrosis score at 10 mg/kg/day, po for 21 days by Picrosirius ed staining based assay (reference value: 0.91 +/- 0.25); type: functional
Mus musculus [12] = assay: Improvement in liver fibrosis in Stelic C57BL/6 mouse model of streptozotocin-induced NASH assessed as effect on liver Cd146 mRNA expression at 10 mg/kg/day, po for 21 days; type: functional, organism-based
Mus musculus [13] = assay: Effect on liver weight in Stelic C57BL/6 mouse model of streptozotocin-induced NASH at 10 mg/kg/day, po for 21 days; type: ADME, organism-based; conditions: in vivo, 504 h

| SMILES | EC50 [1] [nM] | Activity (L6) [%] | further results |
| --- | --- | --- | --- |
| Cc1ccc(Nc2nc3nonc3nc2Nc2ccccc2F)cc1 | 2100 |  |  |
| Fc1cc(Nc2nc3nonc3nc2Nc2ccc(C(F)(F)F)c(F)c2)ccc1C(F)(F)F | 1700 |  |  |
| CCOc1cccc(Nc2nc3nonc3nc2Nc2cccc(OCC)c2)c1 | 10100 | 45 |  |
| CCOc1ccc(Nc2nc3nonc3nc2Nc2ccccc2F)cc1 | 3800 |  |  |
| Cc1ccc(Nc2nc3nonc3nc2Nc2ccc(C)c(C)c2)cc1C | > 100000 |  |  |
| Fc1ccccc1Nc1nc2nonc2nc1Nc1ccccn1 | 9000 | 20 |  |
| CCc1ccc(Nc2nc3nonc3nc2Nc2ccc(CC)cc2)cc1 | 3900 |  |  |
| Fc1cc(I)ccc1Nc1nc2nonc2nc1Nc1ccc(I)cc1F | 8800 |  |  |
| C1CCC(Nc2nc3nonc3nc2NC2CCCC2)C1 | 45000 | 20 |  |
| Cc1ccccc1Nc1nc2nonc2nc1Nc1ccccc1C | 2300 |  |  |
| Fc1ccccc1Nc1nc2nonc2nc1Nc1ccc(C(F)(F)F)cc1 | 270 |  |  |
| Fc1cc(C(F)(F)F)ccc1Nc1nc2nonc2nc1Nc1ccc(C(F)(F)F)cc1F | < 1000 |  |  |
| FC(F)(F)c1cccc(Nc2nc3nonc3nc2Nc2cccc(C(F)(F)F)c2)c1 | 700 | 28 |  |
| Cc1cccc(Nc2nc3nonc3nc2Nc2cccc(C)c2)c1 | 2100 | 22 |  |
| Fc1cc(Br)ccc1Nc1nc2nonc2nc1Nc1ccc(Br)cc1F | < 3000 |  |  |
| Fc1ccc(Nc2nc3nonc3nc2Nc2ccccc2F)cc1 | 2300 | 65 |  |

| SMILES | EC50 [1] [nM] | Activity (L6) [%] | further results |
| --- | --- | --- | --- |
| Cc1ccc(Nc2nc3nonc3nc2Nc2ccc(C)cc2)cc1 | > 20000 | 59 |  |
| Fc1ccccc1Nc1nc2nonc2nc1Nc1ccccc1 | 2200 | 65 |  |
| CCOc1cccc(Nc2nc3nonc3nc2Nc2ccccc2F)c1 | 2200 | 28 |  |
| CCOc1ccccc1Nc1nc2nonc2nc1Nc1ccccc1F | 5600 | 15 |  |
| Fc1ccccc1Nc1nc2nonc2nc1NC1CCCCC1 | 13400 |  |  |
| Oc1ccc(F)c(Nc2nc3nonc3nc2Nc2ccccc2F)c1 | 30000 | 45 |  |
| O=C(Nc1ccc(Nc2nc3nonc3nc2Nc2ccccc2F)cc1)C(F)(F)F | 4100 |  |  |
| COc1cccc(Nc2nc3nonc3nc2Nc2cccc(OC)c2)c1 | > 100000 | 43 |  |
| COc1ccc(Nc2nc3nonc3nc2Nc2ccc(OC)cc2)cc1 | > 100000 | 14 |  |
| CCCc1nc2c(C)cc(-c3nc4ccccc4n3C)cc2n1Cc1ccc(-c2ccccc2C(=O)O)cc1 [TELMISARTAN] |  |  | Activity (Mus musculus [2]): Toxic; Activity (Mus musculus [3]): Non-Toxic; Activity (Mus musculus [4]): Active; Activity (Mus musculus [5]): Active; Activity (Mus musculus [6]): inactive; Activity (Mus musculus [7]): inactive; Activity (Mus musculus [8]): 2.9; Activity (Mus musculus [9]): Toxic; Activity (Mus musculus [10]): 23%; Activity (Mus musculus [11]): 0.6; Activity (Mus musculus [12]): inactive; Activity (Mus musculus [13]): Toxic |
| FC(F)(F)Oc1ccc(Nc2nc3nonc3nc2Nc2ccc(OC(F)(F)F)c(Br)c2)cc1Br | 2200 |  |  |
| FC(F)(F)Oc1ccc(Nc2nc3nonc3nc2Nc2ccc(OC(F)(F)F)cc2)cc1 | < 5000 | 14 |  |
| Fc1ccccc1Nc1nc2nonc2nc1Nc1ccccc1OC(F)(F)F | 1700 | 67 |  |
| Fc1ccccc1Nc1nc2nonc2nc1NCCC(F)(F)F | > 100000 |  |  |
| FC(F)(F)c1cc(Nc2nc3nonc3nc2Nc2cc(C(F)(F)F)cc(C(F)(F)F)c2)cc(C(F)(F)F)c1 | 6100 |  |  |

Continued, in another order:

| EC50 [1] [nM] | Activity (L6) [%] | SMILES | further results |
| --- | --- | --- | --- |
| < 1000 |  | Fc1cc(F)cc(Nc2nc3nonc3nc2Nc2cc(F)cc(F)c2)c1 |  |
| < 370 |  | Fc1ccccc1Nc1nc2nonc2nc1Nc1cccc(C(F)(F)F)c1F |  |
| 1100 | 58 | Cc1ccccc1Nc1nc2nonc2nc1Nc1ccccc1F |  |
| 300 | 22 | Fc1ccc(Nc2nc3nonc3nc2Nc2ccccc2F)c(F)c1 |  |
| 1300 |  | Fc1ccccc1Nc1nc2nonc2nc1Nc1ccc(OC(F)(F)F)cc1 |  |
| 600 | 8 | Fc1ccccc1Nc1nc2nonc2nc1Nc1cccc(OC(F)(F)F)c1 |  |
| 1100 | 53 | FC(F)(F)Oc1cccc(Nc2nc3nonc3nc2Nc2cccc(OC(F)(F)F)c2)c1 |  |
| 1600 | 52 | COc1ccc(Nc2nc3nonc3nc2Nc2ccccc2F)cc1 |  |
| 500 | 15 | Fc1ccccc1Nc1nc2nonc2nc1Nc1cccc(F)c1F |  |
| 830 |  | COc1cccc(Nc2nc3nonc3nc2Nc2ccccc2F)c1 |  |
| 1400 | 57 | Fc1ccccc1Nc1nc2nonc2nc1Nc1ccccc1C(F)(F)F |  |
| 1500 |  | Cc1cccc(Nc2nc3nonc3nc2Nc2ccccc2F)c1 |  |
| < 1000 |  | Fc1ccccc1Nc1nc2nonc2nc1Nc1cccc(C(F)(F)F)c1 |  |
| < 370 |  | Fc1ccccc1Nc1nc2nonc2nc1Nc1cc(C(F)(F)F)cc(C(F)(F)F)c1 |  |
| < 1000 |  | Fc1ccc(C(F)(F)F)cc1Nc1nc2nonc2nc1Nc1cc(C(F)(F)F)ccc1F |  |
| 1000 | 39 | FC(F)(F)c1ccccc1Nc1nc2nonc2nc1Nc1ccccc1C(F)(F)F |  |
| 1100 |  | Fc1cc(F)c(Nc2nc3nonc3nc2Nc2c(F)cc(F)cc2F)c(F)c1 |  |
